Measurements gathered from unrelated publications.
Protocols differ between the studies behind these lines. In brackets after ≈: the same amount, converted by molar mass.

C/C(=C\c1ccc(C#N)cc1)C(=O)Nc1ccc(C(=O)N[C@@H](CC(N)=O)C(=O)Nc2ccc(C(=O)Nc3ccc(C(=O)Nc4ccc(C(=O)O)cc4)c(O)c3OC(C)C)cc2)cc1 — MIC (Serratia marcescens; microbial growth; DSM30121): > 64 µg/mL
CCCNc1nc(N(C)C)c2c(c1O)C(=O)C1=C(O)[C@]3(O)C(=O)C(C(N)=O)=C(O)[C@@H](N(C)C)[C@@H]3C[C@@H]1C2.Cl.Cl — MIC (Enterobacter cloacae; microbial growth; broth dilution; ATCC13047): > 32 µg/mL
C/C=C(\C)c1cc(O)c(C)c(OC(=O)c2c(C)c(Cl)c(O)c(Cl)c2O)c1 — MIC (Enterococcus gallinarum; microbial growth; broth dilution; GALLINARUM): 8 µg/mL (≈ 20.1 µM)
Cc1c(CN(C)C(=O)/C=C/c2cnc3c(c2)CC(CCN)C(=O)N3)oc2ccccc12.Cl (centres unmarked) — MIC (Enterobacter cloacae; microbial growth; broth dilution): 8 µg/mL
CCCC[C@H]1CN(CCCC[C@H]2CNC(=N)N2CCc2cccc(C(F)(F)F)c2)C(=N)N1CCCCC1CCCCC1 — MBC (Enterobacter cloacae; microbial killing): 4.2 µM (≈ 2.48 µg/mL)
CO[C@@H](C(N)=O)[C@H](NC(=O)c1ccc(NC(=O)c2ccc(C#N)cc2)cc1)C(=O)Nc1ccc(C(=O)Nc2ccc(C(=O)Nc3ccc(C(=O)O)cc3)c(O)c2OC(C)C)cc1 — MIC (Serratia marcescens; microbial growth; DSM30121): > 64 µg/mL
C/C=C(\C)c1cc(OC(=O)c2c(C)c(Cl)c(O)c(Cl)c2O)c(C)c(O)c1C(=O)O — MIC (Enterococcus gallinarum; microbial growth; broth dilution; GALLINARUM): 64 µg/mL (≈ 145 µM)
CN(C)[C@@H]1C(O)=C(C(N)=O)C(=O)[C@@]2(O)C(O)=C3C(=O)c4c(O)c(N)nc(F)c4C[C@H]3C[C@@H]12.Cl.Cl — MIC (Enterobacter cloacae; microbial growth; broth dilution; ATCC13047): 0.5 µg/mL
CC(C)Oc1c(NC(=O)c2ccc(NC(=O)[C@H](CC(N)=O)NC(=O)c3ccc(NC(=O)c4ccc(C#N)cn4)cc3)cc2)ccc(C(=O)Nc2ccc(C(=O)O)cc2)c1O — MIC (Enterobacter cloacae; microbial growth; DSM30054): > 64 µg/mL
CN[C@H](CC(C)C)C(=O)N[C@H]1C(=O)N[C@@H](CC(N)=O)C(=O)N[C@H]2C(=O)N[C@H]3C(=O)N[C@H](C(=O)N[C@H](C(=O)O)c4cc(O)cc(O)c4-c4cc3ccc4O)[C@H](O)c3ccc(c(Cl)c3)Oc3cc2cc(c3O[C@@H]2O[C@H](CO)[C@@H](O)[C@H](O)[C@H]2O[C@H]2C[C@](C)(N)[C@H](O)[C@H](C)O2)Oc2ccc(cc2Cl)[C@H]1O — MIC (Enterococcus gallinarum; microbial growth; broth dilution; GALLINARUM): 4 µg/mL (≈ 2.76 µM)
CC(C)OCCNc1nc(Cl)c2c(c1O)C(=O)C1=C(O)[C@]3(O)C(=O)C(C(N)=O)=C(O)[C@@H](N(C)C)[C@@H]3C[C@@H]1C2.Cl.Cl.Cl — MIC (Enterobacter cloacae; microbial growth; broth dilution; ATCC13047): 32 µg/mL
